This note sets out measurements from ChEMBL document CHEMBL1148795 (J Med Chem, 2007).

SMILES strings stand for the structures. The source made the active and inactive calls. No cut-off for these calls is given here. Bounds are passed on as bounds.

Series [1] in a line: Cytotoxicity against human CEM-SS cells by MTT assay. In kind it is cell-based. A general note: Tetrazolium assays rely on reduction of a dye to a coloured formazan, in cell work by metabolically active cells.
In series [2] the target is Human immunodeficiency virus type 1 reverse transcriptase (Human immunodeficiency virus 1, UniProt Q72547). Nature of the series: Inhibition of HIV1 reverse transcriptase.
Series [3] has as its system Human immunodeficiency virus 1. Briefly: Antiviral activity against HIV1 RF in human CEM-SS cells by XTT assay. In kind it is functional, organism-based. The conditions noted are these: for EC50: Human immunodeficiency virus 1, RF.
In series [4] the test system is Human immunodeficiency virus 1. Briefly: Antiviral activity against HIV1 with RT Y181C mutation. It is filed as functional, organism-based. An outline of the steps: (§1)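 Cytoprotection assay in CEM-SS cells infected with HIV-1 strains engineered to carry the NNRTI-resistance RT mutation (K103N or Y181C). Activity is expressed as the EC50 for protection of the cells from virus-induced cytopathic effect.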

Series [5] relates to Human immunodeficiency virus 1. Briefly: Antiviral activity against HIV1 with RT K103N mutation. In kind it is functional, organism-based. An outline of the steps: as §1
A short description of series [6]: Metabolic stability in rat plasma. It is filed as ADME, cell-free. An outline of the steps: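 Compounds were incubated in reconstituted rat plasma (two lots, checked with a control compound), with 1,1-diphenylethylene as internal standard. Aliquot supernatants were analysed by HPLC with UV detection. Half-lives came from regression fits of concentration versus time and were averaged over at least two replicates.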

The test system of series [7] is Human immunodeficiency virus 2. Briefly: Antiviral activity against HIV2 ROD in human MT4 cells by MTT assay.
The nature of series [8]: Cytotoxicity against human MT4 cells by MTT assay. In kind it is cell-based.
In series [9] the test system is Human immunodeficiency virus 1. Nature of the series: Antiviral activity against HIV1 3B in human MT4 cells by MTT assay. As to conditions: for EC50: Human immunodeficiency virus 1, 3B.

`COc1c(C)cc(/C(=C\CCc2nnc(C)o2)c2ccc3oncc3c2)cc1C(=O)SC`: the midpoint of cytotoxicity in series [1], the CC50, lay at 38 µM. In series [2], this molecule had an IC50 of 7.7 µM. Besides, the EC50 in series [3] is 2.6 µM; in series [4] it was above 100 µM; in [5], above 50 µM.

In the case of `COC(=O)CCCC=C(c1cc(Cl)c(OC)c(C(=O)OC)c1)c1cc(Cl)c(OC)c(C(=O)OC)c1`, the CC50 was found to be 32 µM in [1] and 160 µM in series [8]. Moreover, the half-life in series [6] turned out to be 5.8 min. Besides, the concentration giving a half-maximal response (EC50) in [7] (Human immunodeficiency virus 2, ROD) was 25 µM; in series [3], 0.01 µM.

In the case of `COC(=O)c1cc(C(=CCCc2nnc(C)o2)c2cc(C)c(OC)c(C(=O)SC)c2)cc(C)c1OC`, the outcome in [9], in series [7] and in series [3] was inactive. In addition, the CC50 was found to be 13 µM in series [1] and 3.9 µM in [8]. The molecule further had a half-life in [6] of 78 min. Half-maximal inhibition in [2] (IC50) was put at 32 µM.

Consider `COC(=O)c1cc(/C(=C\CCc2nnc(C)o2)c2ccc(C#N)cc2)cc(C)c1OC`, for which the EC50 worked out at 2 µM in series [9] and 3 µM in series [3]. The CC50 was found to be 28 µM in series [1] and 16 µM in [8]. Moreover, the half-life in [6] stood at 45 min. In [2], this molecule registered an IC50 of 24 µM. The result in [7] was inactive.

For the molecule `COC(=O)c1cc(/C(=C\CCc2nnn(C)n2)c2cccc(C#N)c2)cc(C)c1OC`, the EC50 was 1.5 µM in [9] and 2.4 µM in series [3]. Also, the CC50 was determined as 7.4 µM in [1] and 34 µM in series [8]. The molecule further showed a half-life in [6] of 42 min. For the same molecule, in [2], the IC50 amounted to 7.7 µM. Further, the outcome in series [7] was inactive.

With `COC(=O)CCCC=C(c1cc(Br)c(OC)c(C(=O)OC)c1)c1cc(Br)c(OC)c(C(=O)OC)c1`, the CC50 in series [1] was 13 µM; in [8], 91 µM. In addition, in [6], the half-life is 6.2 min. Besides, the outcome in series [7] was inactive.

As for `COC(=O)c1cc(C(=CCCc2nnn(C)n2)c2cc(C)c(OC)c(C(=O)OC)c2)cc(C)c1OC`, the result in series [9], in series [7] and in series [3] was inactive. In addition, the results for the CC50 in series [1] and in series [8] were 9.6 µM and 5 µM, respectively. In [6], this molecule displayed a half-life of 24 min. The IC50 in series [2] came out at 53 µM.

In turn, `COc1c(C)cc(/C(=C\CCc2nnc(C)o2)c2cccc(C#N)c2)cc1C(=O)SC` yielded an EC50 in series [9] of 1.4 µM. Further, the values for the CC50 in series [1] and in [8] were 2.7 µM and 8.4 µM, respectively. The half-life in series [6] amounted to 221 min. In series [2], this molecule came in with an IC50 of 9.3 µM. The outcome in series [7] and in series [3] was inactive.

For the molecule `COc1c(C)cc(/C(=C/CCCc2nnc(C)o2)c2cc(C)c3on(C)c(=O)c3c2)cc1C(=O)SC`, the outcome in series [9], in series [7] and in series [3] was inactive. Further, the values for the CC50 in [1] and in [8] were 12 µM and 25 µM, respectively. This molecule had an IC50 in [2] above 100 µM.

On to `COc1c(C)cc(/C(=C/CCc2nnc(C)o2)c2cccc(C#N)c2)cc1C(=O)SC`, for which the result in series [9], in series [7] and in [3] was inactive. The figures for the CC50 in series [1] and in series [8] were 1.3 µM and 3.8 µM, respectively. The molecule also came in with an IC50 in series [2] of 55 µM.

As to `COC(=O)c1cc(/C(=C/CCc2nnc(C)o2)c2cc(C)c3oc(=O)n(C)c3c2)cc(C)c1OC`, the EC50 is 0.44 µM in series [9], 0.43 µM in series [3], above 100 µM in [4] and above 50 µM in series [5]. Further, the CC50 in [1] worked out at 3.2 µM; in series [8] it was 13 µM. The IC50 in series [2] was 1 µM. Moreover, the outcome in series [7] was inactive.

Regarding `COC(=O)c1cc(C(=CCCc2nnc(C)o2)c2cc(C)c(OC)c(C(=O)OC)c2)cc(C)c1OC`, the CC50 in [1] was 40 µM; in series [8] it was 37 µM. Also, the half-life in series [6] is 3.3 min. Besides, the IC50 in [2] is 71 µM. Further, the result in series [7] was inactive.

One may read the CC50 as the concentration giving 50% cytotoxicity. In general, IC50 refers to the concentration at which inhibition is half-maximal. The term EC50 denotes the concentration at which the effect is half-maximal. A lower EC50 goes with an effect from little substance. A word on the half-life: it is the time in which the quantity being followed falls by half. A high value points to slow loss.
